Measured values published in ChEMBL document CHEMBL2046296, “Synthesis and antidepressant activity of arylalkanol-piperidine derivatives as triple reuptake inhibitors” (Eur J Med Chem, 2012).

How the values were obtained:
[1] = molecular target: T1, Sodium-dependent noradrenaline transporter (Homo sapiens, UniProt P23975); test: Inhibition of [3H]noradrenaline uptake at human NET expressed in HEK293 cells at 10 uM after 10 mins by scintillation counting
[2] = molecular target: Sodium-dependent dopamine transporter (Homo sapiens, UniProt Q01959); test: Inhibition of [3H]dopamine uptake at human DAT expressed in HEK293 cells at 10 uM after 10 mins by scintillation counting
[3] = molecular target: T2, Sodium-dependent serotonin transporter (Homo sapiens, UniProt P31645); test: Inhibition of [3H]serotonin uptake at human SERT expressed in HEK293 cells at 10 uM after 10 min by scintillation counting
Target sequence in this assay (P31645 whole entry, looked up): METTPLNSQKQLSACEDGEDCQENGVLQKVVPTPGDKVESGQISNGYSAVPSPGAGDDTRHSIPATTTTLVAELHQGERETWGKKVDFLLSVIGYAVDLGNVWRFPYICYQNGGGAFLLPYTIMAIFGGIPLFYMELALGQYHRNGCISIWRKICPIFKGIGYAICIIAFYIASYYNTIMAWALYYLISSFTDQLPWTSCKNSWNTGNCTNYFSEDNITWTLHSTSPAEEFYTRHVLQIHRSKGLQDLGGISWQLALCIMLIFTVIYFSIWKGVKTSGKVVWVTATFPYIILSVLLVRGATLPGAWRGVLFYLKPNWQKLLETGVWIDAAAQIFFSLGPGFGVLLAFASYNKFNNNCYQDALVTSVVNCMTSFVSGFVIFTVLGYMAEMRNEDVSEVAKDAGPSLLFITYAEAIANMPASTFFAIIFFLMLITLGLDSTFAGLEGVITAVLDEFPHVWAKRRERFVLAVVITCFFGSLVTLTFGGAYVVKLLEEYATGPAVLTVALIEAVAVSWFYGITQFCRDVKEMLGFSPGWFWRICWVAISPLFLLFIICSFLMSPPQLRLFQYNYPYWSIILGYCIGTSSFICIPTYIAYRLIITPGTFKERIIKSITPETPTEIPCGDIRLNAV

[4] = molecular target: T2, Sodium-dependent serotonin transporter; test: Inhibition of [3H]serotonin uptake at human SERT expressed in HEK293 cells after 10 min by scintillation counting
Target sequence in this assay (P31645 whole entry): as the sequence (P31645 whole entry, looked up) above

[5] = molecular target: T1, Sodium-dependent noradrenaline transporter; test: Inhibition of [3H]noradrenaline uptake at human NET expressed in HEK293 cells after 10 mins by scintillation counting
[6] = system: Mus musculus; test: Antidepressant activity in mouse assessed as decrease in immobility at 50 mg/kg, po administered 30 mins prior to testing by tail suspension test relative to vehicle control; format: functional; parameters: scale not given: the % may be the effect or the level left
Method in brief: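 Oral doses of 10–50 mg/kg (three doses) were given once, 30 min before testing. Mice were hung by adhesive tape 1 cm from the tail tip, 75 cm above the tabletop. Immobility was recorded for 5 min, scored blind, 10–12 mice per group, against vehicle controls. One-way ANOVA with Scheffe post hoc test; p<0.05 significant.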

[7] = system: Mus musculus; test: Toxicity in mouse assessed as increase in locomotor activity at 50 mg/kg, po up to 5 mins relative to vehicle treated control; format: organism-based; parameters: dose 50 mg/kg, route oral; conditions: in vivo
Method in brief: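 Mice were dosed orally at 50 mg/kg and 30 min later placed singly in new 35×35×35 cm plastic cages under dim light with sound attenuation. Activity was logged by a monitoring apparatus at intervals up to 30 min, and the 5 min point was analysed. Mean ± SEM; one-way ANOVA, Scheffe post hoc, versus control.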

Chain of Sodium-dependent dopamine transporter (Q01959 whole entry): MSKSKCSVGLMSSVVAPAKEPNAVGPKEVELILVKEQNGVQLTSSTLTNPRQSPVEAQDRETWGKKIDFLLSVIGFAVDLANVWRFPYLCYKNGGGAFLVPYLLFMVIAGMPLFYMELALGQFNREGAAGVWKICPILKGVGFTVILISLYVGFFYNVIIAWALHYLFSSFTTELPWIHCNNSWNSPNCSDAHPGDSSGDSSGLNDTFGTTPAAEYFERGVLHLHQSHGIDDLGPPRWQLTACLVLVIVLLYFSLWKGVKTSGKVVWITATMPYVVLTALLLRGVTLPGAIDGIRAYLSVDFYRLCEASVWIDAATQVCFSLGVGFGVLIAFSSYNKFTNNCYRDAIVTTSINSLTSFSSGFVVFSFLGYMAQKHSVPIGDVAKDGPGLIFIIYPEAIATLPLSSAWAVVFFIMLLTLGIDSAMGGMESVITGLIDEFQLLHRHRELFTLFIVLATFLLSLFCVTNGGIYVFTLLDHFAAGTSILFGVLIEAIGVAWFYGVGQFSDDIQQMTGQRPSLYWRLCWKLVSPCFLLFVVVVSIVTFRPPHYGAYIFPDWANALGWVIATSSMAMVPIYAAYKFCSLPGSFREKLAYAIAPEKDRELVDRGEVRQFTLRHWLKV
T1 sequence (P23975 whole entry): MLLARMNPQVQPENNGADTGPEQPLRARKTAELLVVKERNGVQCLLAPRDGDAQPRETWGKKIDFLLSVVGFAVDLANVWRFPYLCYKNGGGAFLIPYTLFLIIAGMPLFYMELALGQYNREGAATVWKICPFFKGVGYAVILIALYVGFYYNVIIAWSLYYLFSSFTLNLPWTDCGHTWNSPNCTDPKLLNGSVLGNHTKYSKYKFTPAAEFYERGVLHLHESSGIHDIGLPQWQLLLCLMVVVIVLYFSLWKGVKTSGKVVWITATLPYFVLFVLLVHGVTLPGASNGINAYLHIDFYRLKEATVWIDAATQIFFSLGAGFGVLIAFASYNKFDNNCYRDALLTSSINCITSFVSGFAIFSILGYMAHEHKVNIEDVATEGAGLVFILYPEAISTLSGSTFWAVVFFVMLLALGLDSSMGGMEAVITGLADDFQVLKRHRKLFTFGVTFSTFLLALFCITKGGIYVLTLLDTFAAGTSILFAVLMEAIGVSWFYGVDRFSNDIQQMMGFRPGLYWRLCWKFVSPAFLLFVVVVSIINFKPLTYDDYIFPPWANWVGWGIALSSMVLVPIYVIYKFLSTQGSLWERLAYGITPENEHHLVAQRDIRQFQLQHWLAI

Row | SMILES | inhibition [1] [%] | inhibition [2] [%] | inhibition [3] [%] | IC50 [4] [nM] | IC50 [5] [nM] | Activity [6] [%] | Activity [7]
1 | COc1ccc(C(O)CCN2CC=C(Cc3ccccc3)CC2)cc1OC (racemic) | 63 | 61 | 74 |  |  |  | 
2 | C[C@H]([C@@H](O)c1ccc(Cl)c(Cl)c1)N1CC=C(Cc2ccccc2)CC1 (racemic) | 36 | 56 | 38 |  |  |  | 
3 | COc1ccc2cc(C(O)CCN3CCC(O)(Cc4ccccc4)CC3)ccc2c1Cl (racemic) |  | 73 |  | 427 | 800 |  | 
4 | Cc1ccc(C(O)CCN2CC=C(Cc3ccccc3)CC2)cc1 (racemic) | 83 | 30 | 62 |  |  |  | 
5 | C[C@H]([C@@H](O)c1csc2ccccc12)N1CC=C(Cc2ccccc2)CC1 (racemic) | 78 | 75 | 55 |  |  |  | 
6 | O=[N+]([O-])c1ccc(C(O)CCN2CC=C(Cc3ccccc3)CC2)cc1 (racemic) | 74 | 55 | 65 |  |  |  | 
7 | COc1ccc(C(O)CCN2CC=C(Cc3ccccc3)CC2)cc1 (racemic) | 62 | 57 |  | 768 |  |  | 
8 | C[C@@H]([C@@H](O)c1ccc(Cl)c(Cl)c1)N1CC=C(Cc2ccccc2)CC1 (racemic) |  | 64 |  | 367 | 531 |  | 
9 | COc1ccc([C@H](O)[C@@H](C)N2CC=C(Cc3ccccc3)CC2)cc1 (racemic) | 62 | 70 | 59 |  |  |  | 
10 | OC(CCN1CC=C(Cc2ccccc2)CC1)c1ccc(Cl)cc1 (racemic) | 50 | 61 | 56 |  |  |  | 
11 | COc1ccc(C(CN(C)C)C2(O)CCCCC2)cc1 (configuration not stated) [VENLAFAXINE] |  |  |  |  |  | 63 | Non-toxic
12 | OC(CCN1CCC(O)(Cc2ccccc2)CC1)c1csc2ccccc12 (racemic) | 61 | 64 | 27 |  |  |  | 
13 | COc1ccc2cc([C@H](O)[C@@H](C)N3CCC(O)(Cc4ccccc4)CC3)ccc2c1Cl (racemic) | 63 | 51 | 80 |  |  |  | 
14 | OC(CCN1CC=C(Cc2ccccc2)CC1)c1cccs1 (racemic) | 82 | 52 | 78 |  |  |  | 
15 | COc1ccc2cc([C@H](O)[C@H](C)N3CCC(O)(Cc4ccccc4)CC3)ccc2c1Cl (racemic) | 55 | 22 |  | 357 |  |  | 
16 | OC(CCN1CC=C(Cc2ccccc2)CC1)c1ccc2c(c1)CCO2 (racemic) | 88 | 49 | 74 |  |  |  | 
17 | C[C@@H]([C@@H](O)c1csc2ccccc12)N1CC=C(Cc2ccccc2)CC1 (racemic) | 34 | 77 | 33 |  |  |  | 
18 | C[C@H]([C@@H](O)c1cccc(F)c1)N1CC=C(Cc2ccccc2)CC1 (racemic) | 83 | 35 | 61 |  |  |  | 
19 | OC(CCN1CC=C(Cc2ccccc2)CC1)c1ccc(F)cc1F (racemic) | 78 | 66 | 66 |  |  |  | 
20 | COc1ccc([C@H](O)[C@H](C)N2CC=C(Cc3ccccc3)CC2)cc1 (racemic) | 55 | 68 | 80 |  |  |  | 
21 | C[C@@H]([C@@H](O)c1cccc(F)c1)N1CC=C(Cc2ccccc2)CC1 (racemic) | 57 | 70 | 63 |  |  |  | 
